From ChEMBL document CHEMBL4364265, “Oridonin derivatives as potential anticancer drug candidates triggering apoptosis through mitochondrial pathway in the liver cancer cells” (Eur J Med Chem, 2019) come the findings set out here.

Each structure is given as a SMILES string.

Common to all, as to format: functional, cell-based
In assay [1] the test system is PLC-PRF-5. The assay is described as follows: Antiproliferative activity against human PLC/PRF/5 cells incubated for 72 hrs in presence of oridonin by CCK8 cells. As to conditions: PLC-PRF-5, 72 h.
In assay [2] the test system is HepG2. The assay is described as follows: Antiproliferative activity against human HepG2 cells incubated for 72 hrs by CCK8 cells. The settings on record: HepG2, 72 h. In outline: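 CCK-8 proliferation assay. 10,000 cells per well were preincubated 24 h at 37 °C with 5% CO2, then given compound dissolved in DMSO and incubated 72 h. CCK-8 was added for 4 h and absorbance read at 450 nm. IC50 was taken from dose-response curves as mean ± SEM of at least three independent experiments, with paclitaxel as positive control. HepG2 and L-O2 were grown in DMEM/10% FBS; A549 and RPMI-8226 in RPMI 1640/10% FBS.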

The subject of assay [3] is PLC-PRF-5. The assay is described as follows: Antiproliferative activity against human PLC/PRF/5 cells incubated for 72 hrs by CCK8 cells. The settings on record: PLC-PRF-5, 72 h.
The test system of assay [4] is HepG2. The assay is described as follows: Antiproliferative activity against human HepG2 cells incubated for 72 hrs in presence of oridonin by CCK8 cells. As to conditions: HepG2, 72 h.

In general, IC50 refers to the concentration that inhibits the measured activity by half. On to `COc1ccc(/C=C/C(=O)O)cc1` [4-METHOXYCINNAMIC ACID], for which the half-maximal inhibitory concentration (IC50) was 6.55 µM in the assay on PLC-PRF-5 [1], greater than 100 µM in the assay on HepG2 [2], greater than 100 µM in the assay on PLC-PRF-5 [3] and 8.56 µM in the assay on HepG2 [4].
